# Test results as given in ChEMBL document CHEMBL5104228, “Mechanistic insight into the repair of C8-linked pyrrolobenzodiazepine monomer-mediated DNA damage” (2022).
# Activity calls are given as the source filed them. The rule behind the calls is not given here.
# Columns and labels:
# [1] = Binding affinity to AT-rich 5'-fluoro and 3'-TAMRA tagged 5'-TAT-ATA-TAG-ATA-TTT-TTT-TAT-CTA-TAT-ATA-3' hairpin DNA (unknown origin) assessed as thermal stabilization by measuring change in melting temperature at 1 uM incubated for 3 hrs by FRET analysis
# Summary of the method: (§1)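 Fluorophore/quencher-tagged hairpin DNA, AT-rich (Sequence 1) or GC-rich (Sequence 2), incubated with compound for 3 h or 24 h, then thermally melted. Melt curves were compared against a DNA-only control for the same sequence. Each reaction was run in triplicate.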
# [2] = Binding affinity to AT-rich 5'-fluoro and 3'-TAMRA tagged 5'-TAT-ATA-TAG-ATA-TTT-TTT-TAT-CTA-TAT-ATA-3' hairpin DNA(unknown origin) assessed as thermal stabilization by measuring change in melting temperature at 1 uM incubated for 24 hrs by FRET analysis; summary of the method: as §1
# [3] = Binding affinity to GC-rich 5'-fluoro and 3'-TAMRA tagged 5'-TAT-AGG-GAC-AGC-CCT-ATA-3' hairpin DNA (unknown origin) assessed as thermal stabilization by measuring change in melting temperature at 1 uM incubated for 3 hrs by FRET analysis; summary of the method: as §1
# [4] = Binding affinity to GC-rich 5'-fluoro and 3'-TAMRA tagged 5'-TAT-AGG-GAC-AGC-CCT-ATA-3' hairpin DNA (unknown origin) assessed as thermal stabilization by measuring change in melting temperature at 1 uM incubated for 24 hrs by FRET analysis; summary of the method: as §1
# [5] = tested on: Caulobacter vibrioides; assay: Effect on DNA damage repair in Caulobacter vibrioides expressing Gam-GFP reporter system assessed as increase in double stranded break by measuring Gam localization in cells at 25 to 50 ug/ml and measured after 2 hrs by fluorescence analysis; type: functional, organism-based; conditions: dose 25-50 µg/ml
# [6] = tested on: Caulobacter vibrioides; assay: Effect on DNA damage repair in Caulobacter vibrioides lacking uvrA expression assessed as decrease in cell survival rate upto 1 ug/ml and measured after 2 days by agar dilution method; type: functional, organism-based; conditions: dose <= 1.0 µg/ml, time 2.0 day
# [7] = tested on: Caulobacter vibrioides; assay: Induction of DNA damage in Caulobacter vibrioides assessed as increase in cell death upto 1 ug/ml and measured after 2 days by agar dilution method; type: functional, organism-based; conditions: dose <= 1.0 µg/ml, time 2.0 day, DDE = dose-dependent effect
# [8] = tested on: Caulobacter vibrioides; assay: Induction of DNA damage in Caulobacter vibrioides assessed as accumulation of SOS-induced YFP at 1 ug/ml incubated upto 2 hrs by fluorescence microscopy; type: functional, organism-based; conditions: dose 1.0 µg/ml
# [9] = tested on: Caulobacter vibrioides; assay: Effect on DNA damage repair in Caulobacter vibrioides lacking recA expression assessed as decrease in cell survival rate upto 1 ug/ml and measured after 2 days by agar dilution method; type: functional, organism-based; conditions: dose <= 1.0 µg/ml, time 2.0 day
# [10] = tested on: Caulobacter vibrioides; assay: Effect on DNA damage repair in Caulobacter vibrioides lacking recA, lexA and sidA expression assessed as decrease in cell survival rate upto 1 ug/ml and measured after 2 days by agar dilution method; type: functional, organism-based; conditions: dose <= 1.0 µg/ml, time 2.0 day
# [11] = tested on: Caulobacter vibrioides; assay: Effect on DNA damage repair in Caulobacter vibrioides lacking DnaE2 expression assessed as decrease in cell survival rate upto 1 ug/ml and measured after 2 days by agar dilution method; type: functional, organism-based; conditions: dose <= 1.0 µg/ml, time 2.0 day
# [12] = tested on: Caulobacter vibrioides; assay: Effect on DNA damage repair in Caulobacter vibrioides lacking recF expression assessed as decrease in cell survival rate upto 1 ug/ml and measured after 2 days by agar dilution method; type: functional, organism-based; conditions: dose <= 1.0 µg/ml, time 2.0 day
# [13] = tested on: Caulobacter vibrioides; assay: Effect on DNA damage repair in Caulobacter vibrioides lacking recO expression assessed as decrease in cell survival rate upto 1 ug/ml and measured after 2 days by agar dilution method; type: functional, organism-based; conditions: dose <= 1.0 µg/ml, time 2.0 day
# [14] = tested on: Caulobacter vibrioides; assay: Effect on DNA damage repair in Caulobacter vibrioides lacking recR expression assessed as decrease in cell survival rate upto 1 ug/ml and measured after 2 days by agar dilution method; type: functional, organism-based; conditions: dose <= 1.0 µg/ml, time 2.0 day
# [15] = tested on: Caulobacter vibrioides; assay: Effect on DNA damage repair in Caulobacter vibrioides lacking addAB expression assessed as decrease in cell survival rate upto 1 ug/ml and measured after 2 days by agar dilution method; type: functional, organism-based; conditions: dose <= 1.0 µg/ml, time 2.0 day
# [16] = tested on: Caulobacter vibrioides; assay: Effect on DNA damage repair in Caulobacter vibrioides lacking recN expression assessed as decrease in cell survival rate upto 1 ug/ml and measured after 2 days by agar dilution method; type: functional, organism-based; conditions: dose <= 1.0 µg/ml, time 2.0 day
# [17] = tested on: Caulobacter vibrioides; assay: Effect on DNA damage repair in Caulobacter vibrioides expressing Gam-GFP reporter system assessed as increase in double stranded break by measuring Gam localization in cells at 2 ug/ml and measured after 2 hrs by fluorescence analysis; type: functional; conditions: dose 2 µg/ml
# Summary of the method: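 Wild-type Caulobacter carrying a Gam-GFP reporter was drug-treated and imaged by fluorescence microscopy. The readout was the percentage of cells with Gam-GFP foci, counting […] cells. Mean and SD are from three independent experiments.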
# [18] = tested on: Caulobacter vibrioides; assay: Effect on DNA damage repair in Caulobacter vibrioides lacking alkB expression assessed as decrease in cell survival rate upto 1 ug/ml and measured after 2 days by agar dilution method; type: functional, organism-based; conditions: dose <= 1.0 µg/ml, time 2.0 day
# Summary of the method: (§2)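 Survival of Caulobacter wild type, ΔmutL and ΔalkB strains was tested across increasing drug doses. Cultures were serially diluted and spotted, and growth was scored along the dilution series. At least three independent experiments were run per strain, with mean and SEM of all repeats plotted.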
# [19] = tested on: Caulobacter vibrioides; assay: Effect on DNA damage repair in Caulobacter vibrioides lacking mutL expression assessed as decrease in cell survival rate upto 1 ug/ml and measured after 2 days by agar dilution method; type: functional, organism-based; conditions: dose <= 1.0 µg/ml, time 2.0 day; summary of the method: as §2
# [20] = tested on: Caulobacter vibrioides; assay: Effect on DNA damage repair in Caulobacter vibrioides lacking uvrA expression and expressing Gam-GFP reporter system assessed as fold increase in double stranded break by measuring Gam localization in cells at 1 ug/ml and measured after 2 hrs by fluorescence analysis; type: functional; conditions: dose 1 µg/ml
# [21] = tested on: Caulobacter vibrioides; assay: Effect on DNA damage repair in Caulobacter vibrioides lacking recN expression and expressing Gam-GFP reporter system assessed as fold increase in double stranded break by measuring Gam localization in cells at 2 ug/ml and measured after 2 hrs by fluorescence analysis; conditions: dose 2 µg/ml
# [22] = tested on: Caulobacter vibrioides; assay: Induction of DNA damage in Caulobacter vibrioides assessed as accumulation of SOS-induced YFP at 0.5 ug/ml incubated upto 2 hrs by fluorescence microscopy; type: functional, organism-based; conditions: dose 0.5 µg/ml
# [23] = tested on: Caulobacter vibrioides; assay: Effect on DNA damage repair in Caulobacter vibrioides assessed as fold change as increase in rifampicin resistance colonies at 2 ug/ml incubated for 0.5 hrs followed by culture in new media and treated with rifampicin and measured after 48 hrs by colony formation assay; type: functional; conditions: dose 2 µg/ml
# Summary of the method: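 Caulobacter cells exposed to drug; rifampicin-resistant colony counts expressed as fold change relative to untreated control (no DNA damage). Three independent experiments; mean and SD reported.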
# [24] = tested on: Caulobacter vibrioides; assay: Effect on DNA damage repair in Caulobacter vibrioides expressing Gam-GFP reporter system assessed as increase in double stranded break by measuring Gam localization in cells at 0.5 ug/ml and measured after 2 hrs by fluorescence analysis; type: functional; conditions: dose 0.5 µg/ml
# Summary of the method: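 Wild-type Caulobacter carrying a Gam-GFP reporter; after drug treatment, cells imaged by fluorescence microscopy and percentage of cells with Gam-GFP foci scored ([…] cells). Three independent experiments; mean and SD reported.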
# [25] = tested on: Caulobacter vibrioides; assay: Effect on DNA damage repair in Caulobacter vibrioides lacking uvrA expression and expressing Gam-GFP reporter system assessed as fold increase in double stranded break by measuring Gam localization in cells at 0.5 ug/ml and measured after 2 hrs by fluorescence analysis; type: functional; conditions: dose 0.5 µg/ml
# [26] = tested on: Caulobacter vibrioides; assay: Effect on DNA damage repair in Caulobacter vibrioides lacking recN expression and expressing Gam-GFP reporter system assessed as fold increase in double stranded break by measuring Gam localization in cells at 0.5 ug/ml and measured after 2 hrs by fluorescence analysis; conditions: dose 0.5 µg/ml
SMILES,ΔTm [1],ΔTm [2],ΔTm [3],ΔTm [4],Activity [6],Activity [7],Activity [9],Activity [10],Activity [11],Activity [12],Activity [13],Activity [14],Activity [15],Activity [16],Activity [18],Activity [19],Activity [22],Activity [24],Activity [25],fold change (FC) [26],also measured
COC(=O)c1cc(NC(=O)c2cc(NC(=O)CCCOc3cc4c(cc3OC)C(=O)N3CCC[C@H]3C=N4)cn2C)cn1C,18.9 °C,21.1 °C,18.6 °C,19.2 °C,–,–,–,–,–,–,–,–,–,–,–,–,–,–,–,–,–
CCn1cc(C(=O)O)c(=O)c2cc(F)c(N3CCNCC3)cc21,–,–,–,–,Active,–,–,–,–,–,–,–,–,–,–,–,–,–,–,–,Activity [5]: Active
COC(=O)c1cc(-c2ccc(NC(=O)c3cc(NC(=O)CCCOc4cc5c(cc4OC)C(=O)N4CCC[C@H]4C=N5)cn3C)cc2)cn1C,15.7 °C,18.5 °C,16.3 °C,17.4 °C,Active,Dde,Active,Active,Active,Active,Active,Active,Active,Active,Active,Active,–,–,–,–,Activity [8]: Active; Activity [17]: 5%; Activity [20]: 40%; fold change (FC) [21]: 2
COS(C)(=O)=O,–,–,–,–,Active,–,–,–,–,–,–,–,–,–,–,–,–,–,–,–,–
CO[C@@]12[C@H](COC(N)=O)C3=C(C(=O)C(C)=C(N)C3=O)N1C[C@@H]1N[C@@H]12 [MITOMYCIN],12.6 °C,12.8 °C,11.5 °C,11.8 °C,–,Dde,Active,–,–,–,–,–,–,–,Active,Active,Active,5%,10%,2,fold change (FC) [23]: 2.5
COC(=O)c1cc2cc(NC(=O)c3cc(NC(=O)CCCOc4cc5c(cc4OC)C(=O)N4CCC[C@H]4C=N5)cn3C)ccc2s1,14 °C,15.6 °C,15.6 °C,15.9 °C,Active,Dde,Active,Active,Active,Active,Active,Active,Active,Active,Active,Active,Active,5%,56%,2,–
